14-3-3 Bad inh: disrupts binding of bovine 14-3-3 zeta to phospho-Bad peptide | P63103 | TR-FRET 14-3-3zeta/Dy647-pBad peptide displacement, 1 h | inhibition, % at 21.7 µM | hit rate 0.71% among 220,000 | AID 781;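 active = inhibition above about 70%, limit read from the data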;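 note: 0% = full 14-3-3 plus peptide FRET controls and 100% = background without 14-3-3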
Target sequence (P63103 whole entry, looked up): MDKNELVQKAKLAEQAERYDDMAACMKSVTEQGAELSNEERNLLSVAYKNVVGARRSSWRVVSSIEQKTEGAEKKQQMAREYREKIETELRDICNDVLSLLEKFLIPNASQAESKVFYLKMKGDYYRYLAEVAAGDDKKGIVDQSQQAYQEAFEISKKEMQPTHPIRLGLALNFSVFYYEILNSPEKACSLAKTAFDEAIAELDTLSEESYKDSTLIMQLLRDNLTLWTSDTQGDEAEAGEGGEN
Tb MetRS inh: Trypanosoma brucei MetRS inhibition; hit rate 0.4% among 360,000; AID 624268; inhibition, % at 11.9 µM; purified T. brucei MetRS, ATP depletion, Kinase-Glo luminescence;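 active = inhibition above a per-plate cutoff of the control wells' mean inhibition plus 3 SD, cut at about 5.5% in these data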;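 note: 0% = DMSO wells median and 100% = median of wells with control inhibitor compound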
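Test system – parasite MetRS enzyme · Reagent – substrates ATP, L-methionine and bulk Escherichia coli tRNA · Doses – 11.9 µM compound single dose, 0.9% DMSO · Times – 15 min enzyme-compound preincubation, 2 h reaction, 10 min detection, 25 °C · Signal – Kinase-Glo luminescence, ATP depletion format · Controls – DMSO-only wells as low control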
p47phox inh: blocks human p47phox regulatory protein of NADPH oxidases | p47phox/p22phox peptide binding, fluorescence polarization, 2 h | inhibition, % at 24.7 µM | P14598 | hit rate 0.53% among 220,000;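 note: 0% = p47phox with labelled peptide and 100% = labelled peptide alone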
eIF4E-4G inh: inhibitors of eIF4E and eIF4G interaction in translation initiation; P63073+Q04637; TR-FRET eIF4E-eIF4GI(517-606) binding, 2 h; inhibition, % at 21.7 µM; hit rate 0.37% among 220,000;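 note: 0% = full FRET control wells and 100% = background wells lacking eIF4GI fragment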
SUMO HTRF inh: blocks human SUMOylation mediated by UBC9 | HTRF SUMOylation assay, SAE1/SAE2 + UBC9, in vitro | P63279 | AID 2006 | hit rate 0.36% among 290,000 | inhibition, % at 35 µM; in the data active = inhibition above about 50%, passing the limit was not always enough
Target sequence (P63279 whole entry, looked up): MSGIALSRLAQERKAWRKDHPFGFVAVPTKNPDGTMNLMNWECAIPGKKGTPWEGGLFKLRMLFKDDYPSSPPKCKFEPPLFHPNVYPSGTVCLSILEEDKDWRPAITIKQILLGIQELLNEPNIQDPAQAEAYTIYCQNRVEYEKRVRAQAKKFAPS
p97 ATPase inh: inhibitors of human p97 ATPase | P55072 | hit rate 0.42% among 220,000 | inhibition, % at 8 µM | recombinant p97 ATPase, Kinase-Glo ATP luminescence, 3 h; in the data active = inhibition above about 15%;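 note: 0% = DMSO vehicle and 100% = wells lacking enzyme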
* marks the source's active call; other numbers are inactive results; nt = no result given; + = active, no number; [ ] = remark or other dose. This is a sample that favours compounds with a hit; in the whole collection about 1.6% have one here.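 Rule for the calls, unless noted: active = inhibition above about 30% (limit read from the data); inactive = the rest.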

SMILES	14-3-3 Bad inh	Tb MetRS inh	p47phox inh	eIF4E-4G inh	SUMO HTRF inh	p97 ATPase inh
COc1cc(CNCc2ccncc2)cc(Br)c1OCc1ccccc1F	83.0*	-0.3	-8.5	12.9	-22.0	-4.4
COc1cccc(Cn2c(C(C)n3c(-c4cnccn4)nc4ccccc43)nc3ccccc32)c1 (centres undefined)	nt	-1.0	nt	nt	nt	nt
O=C1c2ccccc2C(=O)N1CCCCSc1nnc2ccccn12	0.6	-0.7	132.7*	3.4	-6.9	0.2
COC(=O)C1=CN(c2ccc(F)cc2)C=C(C(=O)OC)C1c1ccc(O)cc1	nt	0.3	nt	nt	8.8	nt
COc1ccc(C(OC(=O)c2ccco2)C(=O)NC2CCCCC2)cc1 (centres undefined)	-1.1	-0.6	-3.0	-0.3	-9.3	-2.8
O=C1CC(c2ccc(F)cc2)Sc2nc(C34CC5CC(CC(C5)C3)C4)nn21 (centres undefined)	5.3	0.1	-0.8	-2.4	12.1	-6.0
O=C(CNC(=O)c1ccco1)NCC(=O)OCc1ccc(Cl)cc1Cl	nt	0.7	nt	nt	-3.7	nt
COc1ccc2[nH]c3nc(SCc4nnc(-c5ccccc5)o4)nnc3c2c1	74.1*	0.4	-46.9	-1.1	-17.6	4.2
Cc1ccc(-c2csc(N3N=C(c4ccccc4)/C(=C\c4ccc(N(C)C)cc4)C3=O)n2)cc1	-24.8	nt	51.2*	-22.8	17.6	-4.0
Cn1c(=O)n(C)c2cc(/C=N/N=C3/NC(=O)C(CC(=O)O)S3)ccc21 (centres undefined)	20.6	0.1	-2.5	2.8	11.8	1.7
COc1ccc(C(C)(O)c2nc(-c3ccccc3OC)cs2)cc1 (centres undefined)	nt	-0.3	nt	nt	nt	nt
Cc1ccc(N2CCN(S(=O)(=O)c3ccc(Cl)s3)CC2C)cc1 (centres undefined)	nt	-0.1	nt	nt	-37.6	nt
CCCCc1c(C)nc2c(OC)cccc2c1SCCC(=O)O	-8.9	-0.8	33.5*	-3.3	-15.0	7.2
CCN=C(Nc1ccc2c(c1)OCO2)SC1CC(=O)N(c2ccc(OC)cc2)C1=O (centres undefined)	-5.5	-0.6	-5.4	2.5	-46.5	2.5
CCOc1ccccc1N1CCN(Cc2cccc(OC)c2O)CC1	73.5*	-1.0	0.8	-1.8	3.5	0.6
c1ccc(-c2nnc(CN3CCN(C(c4ccccc4)c4ccccc4)CC3)o2)cc1	-2.0	0.2	159.4*	1.4	2.9	-1.8
O=C(c1cccnc1)N1CCN(Cc2cccc(F)c2)CC1	75.5*	-0.7	-14.3	20.3	13.0	0.2
Cc1ccc2nc(/C(C#N)=C\c3ccc(N4CCCCC4)c([N+](=O)[O-])c3)[nH]c2c1	87.3*[fluorescence artefact?]	-1.0	10.0	12.3	12.9	4.2
COc1cccc(S(=O)(=O)N(C)C[C@@H]2Oc3cc(C#CCN(C)C)ccc3S(=O)(=O)N([C@H](C)CO)C[C@@H]2C)c1	nt	-0.6	nt	nt	nt	nt
COc1ccc(-n2nc(C(=O)NCC(=O)N3CCN(c4ccccc4)CC3)c3ccccc3c2=O)cc1OC	nt	-0.4	nt	nt	4.9	nt
COc1cccc(-n2c(SCC(=O)O)nnc2-c2cccnc2)c1	87.5*	-0.2	-4.2	-5.2	8.8	6.1
COc1ccc(-c2nc(CC(=O)O)cs2)cc1OC	81.2*	nt	2.0	-1.8	35.7	3.0
Cc1cccc(C)c1NC(=O)C1(C)CSCC(=O)N1CCc1c[nH]c2ccccc12 (centres undefined)	nt	0.0	nt	nt	nt	nt
COc1ccc(CNC(=O)C[C@@H]2C=C[C@@H](NS(=O)(=O)c3cccc(OC)c3)[C@@H](CO)O2)cc1	nt	0.0	nt	nt	nt	nt
Cc1ccc(-n2nc3c(c2NC(=O)c2ccco2)CS(=O)C3)cc1 (centres undefined)	nt	0.0	nt	nt	7.1	nt
SMILES	14-3-3 Bad inh	Tb MetRS inh	p47phox inh	eIF4E-4G inh	SUMO HTRF inh	p97 ATPase inh
CC1=C(C#N)C(=O)N(C2CCS(=O)(=O)C2)C(=O)/C1=C\c1ccco1 (centres undefined)	76.9*	nt	-11.0	62.9*	90.3*	34.2*
C=CCN(c1ccccc1)S(=O)(=O)c1cccc(C(=O)O)c1	70.1*	-0.9	-10.0	0.3	6.7	2.9
CN(CC(=O)Nc1ccc(Cl)cc1)C(=O)CN1C(=O)C2CCCCC2C1=O (centres undefined)	nt	-0.2	nt	nt	nt	nt
O=C1CCCN1CC(CN1CCOCC1)Sc1nnnn1-c1ccccc1 (centres undefined)	78.8*	0.1	-5.5	3.2	18.1	-1.2
CC1CC(C)CN(CC(C)(C)NS(=O)(=O)c2ccccc2)C1 (centres undefined)	77.2*	-1.0	3.8	2.5	-14.1	-1.1
COc1ccc(/C=N/NC(=O)CNC(=O)c2ccncc2)cc1	nt	-0.3	nt	nt	-3.4	nt
CC(=O)c1ccc(NC(=O)/C(=C\c2cccs2)NC(=O)c2ccco2)cc1	87.8*	-0.9	-5.3	-3.3	5.7	5.8
CCc1nc(N)nc(N)c1-c1ccc(N(C)Cc2ccccc2)c([N+](=O)[O-])c1	nt	-0.2	nt	nt	nt	nt
Cn1c(Cc2ccccc2)nnc1SCC(=O)N1CCOCC1	11.8	-0.9	83.4*	2.4	-1.1	3.8
Cc1cc(NC(=O)c2ccccc2C)ccc1NC(=O)c1ccccc1Cl	nt	-1.3	nt	nt	-7.6	nt
O=C(CCC(=O)N1CCOCC1)NCCc1ccc(Cl)cc1Cl	nt	0.3	nt	nt	7.7	nt
Cc1cc(NC(=O)Nc2ccccc2F)ccc1Br	-5.4	-0.4	nt	2.0	4.0	-0.6
Cc1nn(CC#N)c(=O)n1-c1ccccc1F	5.1	-0.8	-12.2	3.3	11.1	2.4
O=S1(=O)N=C(Oc2cccc3ccccc23)c2ccccc21	85.7*	-0.4	19.8	13.9	9.3	1.9
COc1cccc(Nc2ncnc3ccc(Br)cc23)c1	nt	-0.1	nt	nt	nt	nt
CC(C)c1ccc(OC(=O)NCCO)cc1	-4.4	-0.9	41.1*	-16.1	1.8	7.7
Cc1ccc(C2C(C#N)=C(N)SC(N)=C2C#N)o1	26.9	nt	-93.8	18.8	41.6	15.3*
COc1ccccc1C1CC(=O)NC(SCC(=O)Nc2ccccc2)=C1C#N (centres undefined)	-0.3	1.5	-6.4	-3.3	-0.9	-3.7
O=C(Nc1cccc(C(F)(F)F)c1)Nc1ccon1	nt	-0.7	nt	nt	12.2	nt
O=C(Nc1ccc2nc(-c3ccccn3)[nH]c2c1)C1CCCCC1	-3.0	-0.1	39.8*	-7.7	6.9	0.6
Cc1ccc(OCCCC(=O)N(C)CC(=O)Nc2c(C)cccc2C)cc1	nt	-0.5	nt	nt	nt	nt
CC(C)N1CCc2c(sc(NC(=O)c3cc4cc([N+](=O)[O-])ccc4s3)c2C(N)=O)C1	95.5*	-0.1	19.1	3.6	-22.7	2.4
O=C(Nc1cccc(Cl)c1)c1cc(S(=O)(=O)N2CCOCC2)cs1	nt	-0.1	nt	nt	-5.7	nt
O=C(Nc1cccc(NC(=O)c2ccc(Br)o2)n1)c1ccc(Br)o1	75.0*	0.5	11.3	-0.6	9.6	2.8
Cc1ccc(C(C(=O)NC(C)(C)C)N(Cc2cccs2)C(=O)c2ccc3c(c2)OCCO3)cc1 (centres undefined)	1.1	-0.8	51.7*	6.8	4.6	-1.1
Fc1cccc(-n2c(-c3cccs3)nc3nc4ccccc4nc32)c1	40.2	nt	9.2	8.9	54.9*	6.4
CN1CCN(CCCC(=O)c2ccc(F)cc2)CC1	85.7*	0.1	63.9*	10.5	-5.5	2.2
O=C(Cn1c(C(F)(F)F)nc2ccccc21)NCCN1CCCC1	-5.6	0.7	-16.3	-2.9	-5.2	4.8
